Experimental data: PMC3149718 (Molecular and cellular biochemistry, 2011)
Changes are numbered by the printed parent chain. Values belong to the molecule of their own block, whether it stands above or below them.

Columns and labels:
[1] = target: T1, Cy3-labeled CPTI WT 89-residue peptide (Rattus norvegicus, UniProt P32198); assay: FRET between Cy3-labeled CPTI peptide and Cy5-labeled LCFA-CoA binding proteins; details: Cy5-labeled acceptor protein; for Sensitized Emission R (intermolecular distance): donor Cy3-CPTI WT
T1 sequence (P32198 381-469): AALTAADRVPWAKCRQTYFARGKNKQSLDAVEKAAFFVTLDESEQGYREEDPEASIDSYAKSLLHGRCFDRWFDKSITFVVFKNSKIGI

[2] = target: T2, W391A mutant CPTI in mitochondria from yeast (Rattus norvegicus, UniProt P32198, W391A); assay: CPTI activity assay; format: biochemical
T2 sequence (P32198 1-773 W391A): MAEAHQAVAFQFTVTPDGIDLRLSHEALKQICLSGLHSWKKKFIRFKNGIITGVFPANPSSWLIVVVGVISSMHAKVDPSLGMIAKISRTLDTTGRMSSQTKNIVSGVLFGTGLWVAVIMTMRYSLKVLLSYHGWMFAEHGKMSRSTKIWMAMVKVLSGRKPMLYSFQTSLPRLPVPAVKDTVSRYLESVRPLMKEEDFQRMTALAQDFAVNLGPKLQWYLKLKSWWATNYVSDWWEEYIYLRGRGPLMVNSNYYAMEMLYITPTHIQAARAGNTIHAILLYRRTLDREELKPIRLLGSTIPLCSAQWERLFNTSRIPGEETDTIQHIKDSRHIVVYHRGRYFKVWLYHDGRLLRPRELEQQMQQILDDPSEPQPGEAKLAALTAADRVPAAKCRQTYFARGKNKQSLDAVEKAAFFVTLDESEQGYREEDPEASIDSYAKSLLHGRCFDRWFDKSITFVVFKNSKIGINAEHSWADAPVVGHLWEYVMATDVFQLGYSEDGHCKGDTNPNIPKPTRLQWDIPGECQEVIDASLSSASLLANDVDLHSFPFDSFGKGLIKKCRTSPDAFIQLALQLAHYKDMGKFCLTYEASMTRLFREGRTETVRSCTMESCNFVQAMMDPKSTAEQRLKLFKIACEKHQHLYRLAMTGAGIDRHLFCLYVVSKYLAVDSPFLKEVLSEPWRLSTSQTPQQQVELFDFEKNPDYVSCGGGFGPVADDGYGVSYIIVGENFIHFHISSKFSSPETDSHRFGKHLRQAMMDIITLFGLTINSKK
How it was run: (§1)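 Mitochondria isolated from yeast strains expressing wild-type or mutant CPTI were assayed by forward exchange with L-[methyl-3H]carnitine at a fixed 1.0 mM carnitine, using 150 µg mitochondrial protein. […] Incubation was 5 min at 30°C and was stopped with 6% perchloric acid. Values are mean ± SE.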

[3] = target: T3, wild-type CPTI in mitochondria from yeast (Rattus norvegicus, UniProt P32198); assay: CPTI activity assay; format: biochemical
T3 sequence (P32198 1-773): T2 sequence (P32198 1-773 W391A) with A391W
How it was run: as §1

[4] = target: T4, W452A mutant CPTI in mitochondria from yeast (Rattus norvegicus, UniProt P32198, W452A); assay: CPTI activity assay; format: biochemical
T4 sequence (P32198 1-773 W452A): T2 sequence (P32198 1-773 W391A) with A391W, W452A
How it was run: as §1

[5] = target: T5, Cy3-labeled W391A 89-residue CPTI peptide (Rattus norvegicus, UniProt P32198, W391A); assay: FRET between Cy3-labeled CPTI peptide and Cy5-labeled LCFA-CoA binding proteins; details: donor Cy3-W391A, Cy5-labeled acceptor protein
T5 sequence (P32198 381-469 W391A): T1 sequence (P32198 381-469) with W11A

[6] = target: T6, Cy3-labeled W452A 89-residue CPTI peptide (Rattus norvegicus, UniProt P32198, W452A); assay: as above; details: donor Cy3-W452A, Cy5-labeled acceptor protein
T6 sequence (P32198 381-469 W452A): T1 sequence (P32198 381-469) with W72A

[7] = donor protein 15uM, palmitoyl-CoA to protein molar ratio 7.41
[8] = donor protein 30uM, palmitoyl-CoA to protein molar ratio 3.70
[9] = donor protein 60uM, palmitoyl-CoA to protein molar ratio 1.85

Molecule: CytoC: Cytochrome C purchased from Sigma Aldrich, used as control protein [reference compound]
- Sensitized Emission Kd ([1]; donor Cy3-CPTI WT 30 nM, PBS 24°C): no FRET or binding was observed

- CPTI activity, W391A [2, 7]: 4.7 ± 0.1 nmol/min/mg
- CPTI activity, W391A [2, 8]: 5.7 ± 0.2 nmol/min/mg
- CPTI activity, W391A [2, 9]: 4.5 ± 0.1 nmol/min/mg
- CPTI activity, WT [3, 7]: 31.7 ± 1.1 nmol/min/mg
- CPTI activity, WT [3, 8]: 26.1 ± 1.1 nmol/min/mg
- CPTI activity, WT [3, 9]: 16.5 ± 0.1 nmol/min/mg
- CPTI activity, W452A [4, 7]: 0.8 ± 0.2 nmol/min/mg
- CPTI activity, W452A [4, 8]: 1.2 ± 0.2 nmol/min/mg
- CPTI activity, W452A [4, 9]: 0.9 ± 0.2 nmol/min/mg
B1: SCP-2: Human recombinant sterol carrier protein-2 (protein, UniProt P22307 1-547, looked up)
Sterol carrier protein 2: MSSSPWEPATLRRVFVVGVGMTKFVKPGAENSRDYPDLAEEAGKKALADAQIPYSAVDQACVGYVFGDSTCGQRAIYHSLGMTGIPIINVNNNCATGSTALFMARQLIQGGVAECVLALGFEKMSKGSLGIKFSDRTIPTDKHVDLLINKYGLSAHPVAPQMFGYAGKEHMEKYGTKIEHFAKIGWKNHKHSVNNPYSQFQDEYSLDEVMASKEVFDFLTILQCCPTSDGAAAAILASEAFVQKYGLQSKAVEILAQEMMTDLPSSFEEKSIIKMVGFDMSKEAARKCYEKSGLTPNDIDVIELHDCFSTNELLTYEALGLCPEGQGATLVDRGDNTYGGKWVINPSGGLISKGHPLGATGLAQCAELCWQLRGEAGKRQVPGAKVALQHNLGIGGAVVVTLYKMGFPEAASSFRTHQIEAVPTSSASDGFKANLVFKEIEKKLEEEGEQFVKKIGGIFAFKVKDGPGGKEATWVVDVKNGKGSVLPNSDKKADCTITMADSDFLALMTGKMNPQSAFFQGKLKITGNMGLAMKLQNLQLQPGNAKL
modifications: Cy5 label

- CPTI activity, W391A [2, 7]: 4.2 ± 0.1 nmol/min/mg
- CPTI activity, W391A [2, 8]: 5.9 ± 0.1 nmol/min/mg
- CPTI activity, W391A [2, 9]: 7.4 ± 0.1 nmol/min/mg
- CPTI activity, WT [3, 7]: 39.3 ± 2.5 nmol/min/mg
- CPTI activity, WT [3, 8]: 37.6 ± 0.1 nmol/min/mg
- CPTI activity, WT [3, 9]: 34.0 ± 0.1 nmol/min/mg
- CPTI activity, W452A [4, 7]: 0.9 ± 0.2 nmol/min/mg
- CPTI activity, W452A [4, 8]: 1.1 ± 0.1 nmol/min/mg
- CPTI activity, W452A [4, 9]: 1.6 ± 0.1 nmol/min/mg
B2: L-FABP: Mouse recombinant liver fatty acid binding protein, delipidated (protein)
chain: MNFSGKYQLQSQENFEPFMKAIGLPEDLIQKGKDIKGVSEIVHEGKKIKLTITYGPKVVRNEFTLGEECELETMTGEKVKAVVKLEGDNKMVTTFKGIKSVTELNGDTITNTMTLGDIVYKRVSKRI
modifications: Cy5 dye, approximately 1 dye per protein molecule (in the FRET assay only; unlabelled in circular dichroism)
- Sensitized Emission R (intermolecular distance) [5]: 50 ± 2 Å
- Sensitized Emission R (intermolecular distance) [6]: 82 ± 1 Å
- Sensitized Emission R (intermolecular distance) [1]: 56 ± 3 Å

- CPTI activity, W391A [2, 7]: 3.3 ± 0.1 nmol/min/mg
- CPTI activity, W391A [2, 8]: 4.5 ± 0.9 nmol/min/mg
- CPTI activity, W391A [2, 9]: 5.7 ± 0.1 nmol/min/mg
- CPTI activity, WT [3, 7]: 31.8 ± 2.1 nmol/min/mg
- CPTI activity, WT [3, 8]: 27.6 ± 2.4 nmol/min/mg
- CPTI activity, WT [3, 9]: 13.2 ± 0.1 nmol/min/mg
- CPTI activity, W452A [4, 7]: 0.7 ± 0.2 nmol/min/mg
- CPTI activity, W452A [4, 8]: 0.8 ± 0.2 nmol/min/mg
- CPTI activity, W452A [4, 9]: 1.3 ± 0.1 nmol/min/mg
B3: ACBP: Mouse recombinant acyl CoA binding protein (protein)
chain: MSQAEFDKAAEEVKRLKTQPTDEEMLFIYSHFKQATVGDVNTDRPGLLDLKGKAKWDSWNKLKGTSKESAMKTYVEKVDELKKKYGI
modifications: Cy5 dye, approximately 1 dye per protein molecule (in the FRET assay only; unlabelled in circular dichroism)
- Sensitized Emission R (intermolecular distance) [5]: 65 ± 1 Å
- Sensitized Emission R (intermolecular distance) [6]: 65.8 ± 0.2 Å
- Sensitized Emission R (intermolecular distance) [1]: 56 ± 1 Å
